Screens deposited in PubChem by The Scripps Research Institute Molecular Screening Center.
The list is not random: actives were taken first. Their share in the collection is about 2.3%.
OXTR ag = human OXTR agonists, primary screen, fluorescence, CHO-OTR cells, Fluo-8 calcium | Fluo-8 calcium fluorescence; normalized: DMSO 0%, oxytocin 100% | 0.32% of 320,000 active | activation, % at 3 µM;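 active means activation above the mean of all tested compounds plus 3 SD, cutoff set per screening run, cut at about 20% in these data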;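 further: peak over basal fluorescence ratio from a 100 s FLIPR kinetic read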
Target sequence (P30559 whole entry, looked up): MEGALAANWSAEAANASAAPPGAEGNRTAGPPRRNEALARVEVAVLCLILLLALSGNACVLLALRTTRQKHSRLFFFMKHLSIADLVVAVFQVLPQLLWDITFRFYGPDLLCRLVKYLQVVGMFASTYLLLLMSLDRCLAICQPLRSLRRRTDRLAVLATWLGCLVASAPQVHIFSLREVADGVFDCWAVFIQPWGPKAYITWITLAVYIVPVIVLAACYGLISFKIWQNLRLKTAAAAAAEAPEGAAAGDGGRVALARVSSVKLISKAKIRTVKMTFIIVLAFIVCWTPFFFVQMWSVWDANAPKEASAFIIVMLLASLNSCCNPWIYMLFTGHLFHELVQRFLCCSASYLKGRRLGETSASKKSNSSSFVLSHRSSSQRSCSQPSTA
TAAR1 ag = human TAAR1 agonists, primary screen, Fluo-8 calcium fluorescence, CHO RD-HGA16 cells; Trace amine-associated receptor 1 (Homo sapiens), Q96RJ0; vehicle wells 0%, saturating PEA agonist 100%; activation, % at 3 µM; 0.99% of 360,000 active;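 active means activation above the mean activation of all test compounds in the run plus 3 SD, cut at about 38% in these data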
Target sequence (Q96RJ0 whole entry, looked up): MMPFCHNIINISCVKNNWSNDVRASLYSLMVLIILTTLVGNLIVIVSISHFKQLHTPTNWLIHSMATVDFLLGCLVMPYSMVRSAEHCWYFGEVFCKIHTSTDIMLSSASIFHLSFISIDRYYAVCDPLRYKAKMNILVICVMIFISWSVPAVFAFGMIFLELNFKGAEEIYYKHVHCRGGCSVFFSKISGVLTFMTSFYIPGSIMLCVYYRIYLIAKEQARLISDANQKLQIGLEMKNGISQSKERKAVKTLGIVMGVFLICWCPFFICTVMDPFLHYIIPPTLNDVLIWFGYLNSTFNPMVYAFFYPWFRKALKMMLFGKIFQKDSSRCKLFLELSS
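Benchmarks: low control DMSO, high control PEA (EC100); System: CHO RD-HGA16 cells carrying human TAAR1 plus Gα16; Detection: Fluo-8 fluorescence, 5 s baseline then 140 s kinetic read; Schedule: 17-24 h plating, Fluo-8 75 min 37 °C, 30 min RT; Read-out basis: % activation from peak over basal fluorescence ratio, DMSO-to-PEA scaled.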
TAAR1 antagonist = human TAAR1 antagonists, primary screen, Fluo-8 calcium fluorescence, CHO RD-HGA16 cells. antagonist. inhibition, % at 3 µM. AID 624466, 2012. 1.5% of 360,000 active;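 active means inhibition above a per-plate cutoff, the mean inhibition of test compounds on that plate plus 3 SD, cut at about 49% in these data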;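 further: 0% = DMSO plus EC80 beta-PEA response and 100% = DMSO alone without agonist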
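System: CHO RD-HGA16 cells bearing hTAAR1. Reagent: EC80 β-phenethylamine stimulus. Schedule: seeding 17-24 h prior, 75-min 37 °C, 30-min RT dye loading. Signal: Fluo-8 intracellular calcium dye fluorescence, real-time kinetic reads. Read-out: % inhibition from peak post-agonist over basal fluorescence ratio. Benchmarks: vehicle wells and EC80 agonist wells. Replicates: n of 1.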
V1aR counter = agonists of human V1a receptor, primary screen, counter-screen for OXTR agonist project, fluorescence, CHO-V1R cells; AID 2797, 2010; Vasopressin V1a receptor (Homo sapiens), P37288; 0.25% of 320,000 active; activation, % at 3 µM; Fluo-8 calcium fluorescence, agonist mode; 0% DMSO, 100% 3 nM vasopressin;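 active means activation above the mean activation of all tested compounds plus 3 SD, per screening run, cut at about 20% in these data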;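 further: signal is peak over basal fluorescence ratio across a 100 second FLIPR read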
OXTR potentiate = human OXTR potentiators, primary screen, fluorescence, CHO-OTR cells, Fluo-8 calcium; AID 2445, 2010; activation, % at 3 µM; Fluo-8 calcium fluorescence, potentiator mode; 0% = oxytocin EC15, 100% = EC100; 0.061% of 320,000 active; Oxytocin receptor (Homo sapiens), P30559;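 active means activation above that plate's cutoff, the mean activation of tested compounds plus 3 SD, cut at about 6.6% in these data, passing the limit was not always enough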;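 further: 100% uses oxytocin at 75 nM as the full agonist control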
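assay system = CHO-OTR cells, human receptor | schedule = compound 6 min at room temperature before oxytocin, 100 s read | detection = Fluo-8 intracellular calcium fluorescence, ex 470-495, em 515-575 nm | evaluation = normalized max/min fluorescence ratio, % activation | control set = EC15 oxytocin alone as 0%, 75 nM oxytocin (EC100) as 100%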
nonsel antag count = nonselective antagonists in TAAR1 counter-screen cells, counter-screen for hTAAR1 antagonist project, cell-based, fluorescence, calcium; shares compounds with TAAR1 antagonist; counterscreen cell line, antagonist mode; inhibition, % at 3 µM; 77% of 2,400 active; AID 651780, 2012; in the data active means inhibition above about 22%;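 further: CHO-Ga16 host cells stimulated with ATP at an EC80 level; 0% = agonist EC80 plus vehicle and 100% = vehicle without agonist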
TAAR1 antag conf = human TAAR1 antagonists, retest of hits, confirmation, cell-based, fluorescence | shares compounds with TAAR1 antagonist | TAAR1-expressing cells, fluorescence antagonist read-out | inhibition, % at 3 µM | 40% of 2,400 active; in the data active means inhibition above about 49%;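 further: CHO-Ga16 host cells challenged with agonist PEA near its EC80; 0% = agonist at EC80 plus vehicle and 100% = vehicle with no agonist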
Ga16 ag counter = calcium activation in Ga16-expressing cells, counter-screen for TAAR1 antagonist project, cell-based, fluorescence; activation, % at 3 µM; agonist counterscreen; shares compounds with TAAR1 antagonist; 18% of 2,400 active; in the data active means activation above about 12%;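 further: 0% = vehicle wells and 100% = saturating stimulus response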
TAAR1 ag count = TAAR1 activation by candidate antagonists – cell-based, fluorescence, counter-screen for TAAR1 antagonist project | shares compounds with TAAR1 antagonist | hTAAR1 cell line, agonist mode | activation, % at 3 µM | 2% of 2,400 active; in the data active means activation above about 37%;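 further: CHO cells stably expressing TAAR1 with calcium dye readout; 0% = DMSO vehicle and 100% = full agonist response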
Active calls of the source: *; . = no result given.

SMILES | OXTR ag | TAAR1 ag | TAAR1 antagonist | V1aR counter | OXTR potentiate | nonsel antag count | TAAR1 antag conf | Ga16 ag counter | TAAR1 ag count
COc1cc(NC(=O)c2csc(-c3ccncc3)n2)cc(C(=O)Nc2cccc(C(F)(F)F)c2)c1 | -1 | 9 | 74* | 0 | -14 | 35* | 55* | 6 | 5
COc1ccc(N2CC(C(=O)NCc3ccccc3)CC2=O)cc1 (centres undefined) | -1 | 7 | 0 | -1 | -9 | . | . | . | .
COc1ccccc1Nc1ncc(C(=O)N2CCN(Cc3ccc(OC)c(OC)c3OC)CC2)c2ccccc12 | -2 | 9 | 71* | -1 | -9 | 27* | 45 | 5 | 4
CC(C)c1ccc(/C=N/NC(=O)c2ccc(-n3cnnn3)cc2)cc1 | . | 16 | 66* | . | . | 32* | 48 | 9 | 8
O=[N+]([O-])c1ccc(-c2ccc(/C=N/Nc3nc(N4CCCCC4)nc(N4CCCCC4)n3)o2)cc1 | . | 10 | -5 | . | . | . | . | . | .
Cc1ccc(C)c(N(C(=O)CNC(=O)c2ccco2)C(C(=O)NCC2CCCO2)c2ccccc2)c1 (centres undefined) | 3 | 24 | 61* | 10 | -11 | 20 | 48 | 9 | 7
COc1ccc(Cl)cc1NC(=O)CN(C)C(=O)c1cn(-c2ccccc2)nc1-c1cccnc1 | -1 | 13 | 58* | 2 | -10 | 33* | 47 | 7 | 5
COC(=O)C1=C(C)N(C)C(=NCc2cc(OC)c(OC)c(OC)c2)NC1c1ccc(Cl)cc1 (centres undefined) | . | 1 | -3 | . | . | . | . | . | .
COc1ccccc1CN(C(=O)CNC(=O)c1ccco1)C(C(=O)NCC1CCCO1)c1ccccc1 (centres undefined) | 5 | 17 | 68* | 4 | -6 | 32* | 47 | 8 | 10
CCCCNc1c(-c2cccc(-c3cc(C(C)=O)cs3)c2)nc2ccc(C)cn12 | -3 | 15 | 68* | -1 | -11 | 36* | 54* | 7 | 5
COc1ccc(CS(=O)(=O)CC(C)(O)c2ccc(Cl)cc2)cc1 (centres undefined) | -2 | -2 | 3 | 0 | -11 | . | . | . | .
COc1ccc(C(CNC(=O)C(Cc2ccccc2)NC(N)=O)N(C)C)cc1 (centres undefined) | 0 | -4 | 103* | 1 | -14 | 6 | -2 | 1 | 2
C/C(=N\NC(=O)c1cc2ccccc2cc1O)c1ccccn1 | -1 | 5 | -2 | 2 | 3 | . | . | . | .
O=C(c1ccco1)N1CCN(C(=S)Nc2ccc(F)c(Cl)c2)CC1 | 2 | 7 | 2 | 5 | -3 | . | . | . | .
O=C(NCCc1ccccc1)c1ccc(NC(=O)c2cccnc2)cc1 | . | 11 | -4 | . | . | . | . | . | .
COc1ccc(Nc2ncc(C(=O)N3CCN(Cc4ccccc4)CC3)c3ccccc23)cc1 | 9 | 18 | 67* | 7 | -25 | 33* | 51* | 14* | 13
CC(=O)N1CCN(S(=O)(=O)c2cccc(C(=O)OCc3ccc(F)cc3)c2)CC1 | . | 4 | 1 | . | . | . | . | . | .
CCOC(=O)C1(CCOc2ccccc2)CCN(Cc2ccc(OCC)c(CO)c2)CC1 | 7 | 3 | -7 | 10 | -13 | . | . | . | .
COc1ccc(N(C)S(=O)(=O)c2cccc(C(=O)Nc3ccc(-n4cnnn4)cc3)c2)cc1 | 14 | 19 | 75* | 14 | -21 | 47* | 52* | 13* | 5
Cc1cc(/C=C2\SC(=O)NC2=O)c(C)n1-c1ccc(N(C)C)cc1 | -2 | -3 | 17 | -1 | -12 | . | . | . | .
Oc1ccc(-c2csc(NCc3ccco3)n2)cc1 | -1 | -2 | 104* | 0 | -8 | -3 | -2 | 0 | -4
Cc1noc(C)c1CSCC(=O)NCCN1C(=O)S/C(=C\c2ccccc2F)C1=O | 4 | 13 | 56* | 7 | -15 | 35* | 54* | 13* | 12
O=C(c1cc(-c2ccccn2)nc2ccccc12)N1CCN(c2ncccn2)CC1 | 0 | 4 | 17 | 5 | -10 | . | . | . | .
CCOc1ccc(C(C(=O)NCC2CCCO2)N(CCc2cccc(C)c2)C(=O)c2snc(C(N)=O)c2N)cc1 (centres undefined) | . | 28 | 67* | . | . | 34* | 53* | 16* | 39*
O=C(Nc1ccc2oc(-c3cccnc3)nc2c1)c1ccc(Br)o1 | 0 | 20 | 52* | 1 | -4 | 17 | 25 | 4 | 5
SMILES | OXTR ag | TAAR1 ag | TAAR1 antagonist | V1aR counter | OXTR potentiate | nonsel antag count | TAAR1 antag conf | Ga16 ag counter | TAAR1 ag count
Cc1ccc2nc(NC(=O)CN3C(=O)NC4(CCCC4)C3=O)sc2c1 | 0 | 3 | -10 | 0 | -5 | . | . | . | .
O=C(/C=C1\OCc2ccccc21)c1ccccc1 | . | 1 | -18 | . | . | . | . | . | .
CC1C2NC(=O)N(Cc3ccccc3)C1(C)Oc1ccccc12 (centres undefined) | -1 | 0 | -6 | -1 | -7 | . | . | . | .
Cn1cc(C(=O)NCCN2CCN(c3cccc(Cl)c3)CC2)c2c3ccccc3n(C)c2c1=O | 1 | 25 | 56* | 1 | -9 | 29* | 43 | 6 | 6
O=C(COC(=O)CNS(=O)(=O)c1ccc(Br)cc1Cl)Nc1ccc(N2CCOCC2)cc1 | 0 | 7 | 13 | 2 | -11 | . | . | . | .
CC(=O)c1ccc(N2CCN(C(=O)c3cc4c(-c5ccccc5F)nn(C)c4s3)CC2)cc1 | 1 | 1 | 55* | 3 | -11 | 26* | 34 | 6 | 4
CC(=O)Nc1ccc(S(=O)(=O)N[C@@H](C)C(=O)OCC(=O)c2ccc(Br)s2)cc1 | . | 4 | -10 | . | . | . | . | . | .
CCCN(C(=O)c1ccccc1Cc1ccccc1)C1CCS(=O)(=O)C1 (centres undefined) | -2 | 0 | -4 | 0 | -4 | . | . | . | .
